Activity calls are given as the source filed them. The calls are words filed in the database; no cut-off is given here.
Assays:
[1] = tested on: B16; test: Antimelanogenic activity in mouse B16 cells assessed as decrease in intracellular melanin level after 4 days; format: functional, cell-based; conditions: B16, 96 h
Procedure, shortened: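 B16 cells in DMEM with 10% FBS and penicillin/streptomycin, seeded at 5000 cells/well and preincubated 24 h at 37 °C in 5% CO2. Cultured with IBMX (100 µM) with or without sample at 6.3–100 µM for 48 h, then in fresh medium under the same conditions for a further 48 h. Cells dissolved in 1 N NaOH at 90 °C for 1 h. Relative melanin read at 400 nm. Arbutin was the positive control.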

[2] = molecular target: T1, Tyrosinase (Agaricus bisporus, UniProt O42713); test: Inhibition of mushroom tyrosinase
T1 sequence (O42713 whole entry): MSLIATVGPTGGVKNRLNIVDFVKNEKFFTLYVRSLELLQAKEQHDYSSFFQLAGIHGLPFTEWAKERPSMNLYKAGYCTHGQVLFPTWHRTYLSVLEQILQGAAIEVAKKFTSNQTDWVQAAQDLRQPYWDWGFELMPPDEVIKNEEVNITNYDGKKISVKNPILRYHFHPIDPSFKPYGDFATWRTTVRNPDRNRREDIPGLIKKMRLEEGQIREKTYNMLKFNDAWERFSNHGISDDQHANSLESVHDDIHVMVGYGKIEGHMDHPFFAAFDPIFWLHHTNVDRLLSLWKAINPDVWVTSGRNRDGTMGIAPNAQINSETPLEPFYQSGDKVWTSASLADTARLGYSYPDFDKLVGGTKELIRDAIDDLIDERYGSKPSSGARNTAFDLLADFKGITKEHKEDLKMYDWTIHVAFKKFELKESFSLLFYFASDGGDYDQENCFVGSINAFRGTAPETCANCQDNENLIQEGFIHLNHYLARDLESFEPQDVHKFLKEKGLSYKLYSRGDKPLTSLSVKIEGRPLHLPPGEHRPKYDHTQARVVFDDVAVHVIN

[3] = tested on: B16; test: Antimelanogenic activity in mouse B16 cells assessed as decrease in intracellular melanin level at IC50 after 4 days; format: functional; parameters: scale not given: the % may be the effect or the level left
[4] = tested on: B16; test: Cytotoxicity against mouse B16 cells assessed as cell viability after 4 days by MTT assay; format: cell-based; conditions: b16, 96 h
Procedure, shortened: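 B16 cells were cultured as for the melanin assay: IBMX 100 µM and sample at 6.3–100 µM for 4 days. MTT (5 mg/mL solution) was added for 2 h, and the formazan was dissolved in DMSO. Absorbance was read at 550 and 700 nm. Viability was taken from the absorbance difference between samples and controls, in triplicate.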

[5] = tested on: B16; test: Inhibition of tyrosinase expression in mouse B16 cells after 1 hr by Western blotting; format: functional, cell-based
Procedure, shortened: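 B16 cells were treated with sample at 50 and 75 µM plus 0.1 mM IBMX, then lysed. Lysates were run on 7.5% SDS–PAGE and transferred to PVDF, which was blocked 1 h in 5% skim milk. Anti-tyrosinase (1:2000) was applied overnight and anti-β-actin (1:2000) for 1 h, followed by HRP-conjugated secondary IgG.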

Structure (SMILES) | IC50 [1] | IC50 [2] | Activity [3] | other results
COC(=O)C1=C2Nc3ccccc3[C@]23CCN2C[C@@H](C(C)=O)[C@H]1C[C@@H]23 [ALPNEUMINE E] | 71.4 µM | > 100 µM | – | –
COC(=O)[C@@]12CO[C@@]3(O)[C@H]1CCN1CC[C@H]3[C@@H]1c1c2[nH]c2ccccc12 [ALPNEUMINE F] | – | > 100 µM | – | –
CC[C@@]12C=C(C(=O)OC)n3c4c(c5ccccc53)CCN(CCC1)[C@H]42 [APOVINCAMINE] | 49.8 µM | – | <50% | –
CC[C@]12CCCN3CCc4c(n(c5ccccc45)[C@@](O)(C(=O)OC)C1)[C@@H]32 [VINCAMINE] | 68.9 µM | – | <50% | –
COC(=O)C1=C2Nc3c(O)cccc3[C@]23CCN2C[C@H](C(C)=O)[C@H]1C[C@@H]23 [ALPNEUMINE B] | – | > 100 µM | – | –
COC(=O)C1=C2Nc3c(O)cccc3[C@]23CC[N+]2([O-])C[C@H](C(C)=O)[C@H]1C[C@H]32 (some centres not stated) [ALPNEUMINE A] | – | > 100 µM | – | –
COC(=O)C1=C2Nc3ccccc3[C@]23CC[N+]2([O-])C[C@H](C(C)=O)[C@H]1C[C@H]32 (some centres not stated) [ALPNEUMINE C] | – | > 100 µM | – | –
CC[C@]12CCC[N+]3([O-])CCc4c(n(c5ccccc45)[C@@](O)(C(=O)OC)C1)[C@H]23 (some centres not stated) [ALPNEUMINE G] | 58.3 µM | > 100 µM | <50% | Activity [4]: Dose-dependent effect; Activity [5]: Active
COC(=O)C1=C2Nc3c(O)cccc3[C@]23CCN2C[C@@H](C(C)=O)[C@H]1C[C@@H]23 [ALPNEUMINE D] | – | > 100 µM | – | –
COC(=O)[C@@]12COCC[C@H]3[C@@H]1CC[N@+](C)([O-])[C@H]3c1c2[nH]c2ccccc12 [ALPNEUMINE H] | – | > 100 µM | – | –

Source: ChEMBL document CHEMBL1166017, “Alpneumines A-H, new anti-melanogenic indole alkaloids from Alstonia pneumatophora” (Bioorg Med Chem, 2010)
